From ChEMBL document CHEMBL1154310, “Stereoselective synthesis and antimicrobial activity of benzofuran-based (1E)-1-(piperidin-1-yl)-N2-arylamidrazones” (2009)
≈ marks a conversion by molar mass, not a printed value. Calls of active or inactive are those of the source. No cut-off for these calls is given here.

Legend:
Staphylococcus aureus [1] = assay: Antibacterial activity against Staphylococcus aureus at 5 mg/ml after 24 to 48 hrs by agar diffusion technique; assay type: functional; conditions: read-out: IZ
In short: (§1)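 Hole-plate diffusion on nutrient agar (pH 6.2) seeded with clinical bacterial isolates. 1 cm wells were filled with 100 of a 5 mg/ml DMSO solution, with DMSO-only control wells and amoxicilline as the reference. Plates were held at 4 °C for 1 h, then incubated at 37 °C. Inhibition zone diameter was read after 24–48 h.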

Candida albicans [2] = assay: Ratio of compound to grisofulvin activity against Candida albicans at 5 mg/ml after 24 to 48 hrs by agar diffusion technique; assay type: functional
Candida albicans [3] = assay: Antifungal activity against Candida albicans at 5 mg/ml after 24 to 48 hrs by agar diffusion technique; assay type: functional; conditions: read-out: IZ
In short: (§2)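 Clinical fungal or yeast isolates were seeded on malt extract agar (pH 5.4). 1 cm holes received 100 of test solution at 5 mg/ml in DMSO, with DMSO control holes and griseofulvin as the standard. Plates sat 1 h at 4 °C, then were incubated at 28 °C. Zone diameters were measured at 24–48 h.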

Bacillus subtilis [4] = assay: Ratio of compound to amoxicilline activity against Bacillus subtilis at 5 mg/ml after 24 to 48 hrs by agar diffusion technique; assay type: functional
Pseudomonas aeruginosa [5] = assay: Ratio of compound to amoxicilline activity against Pseudomonas aeruginosa at 5 mg/ml after 24 to 48 hrs by agar diffusion technique; assay type: functional
Aspergillus fumigatus [6] = assay: Ratio of compound to grisofulvin activity against Aspergillus fumigatus at 5 mg/ml after 24 to 48 hrs by agar diffusion technique; assay type: functional
Escherichia coli [7] = assay: Antibacterial activity against Escherichia coli at 5 mg/ml after 24 to 48 hrs by agar diffusion technique; assay type: functional; conditions: read-out: IZ; in short: as §1
Escherichia coli [8] = assay: Ratio of compound to amoxicilline activity against Escherichia coli at 5 mg/ml after 24 to 48 hrs by agar diffusion technique; assay type: functional
[9] = system: Syncephalastrum racemosum; assay: Ratio of compound to grisofulvin activity against Syncephalastrum racemosum at 5 mg/ml after 24 to 48 hrs by agar diffusion technique; assay type: functional
Geotrichum candidum [10] = assay: Ratio of compound to grisofulvin activity against Geotrichum candidum at 5 mg/ml after 24 to 48 hrs by agar diffusion technique; assay type: functional
Staphylococcus aureus [11] = assay: Ratio of compound to amoxicilline activity against Staphylococcus aureus at 5 mg/ml after 24 to 48 hrs by agar diffusion technique; assay type: functional
Bacillus subtilis [12] = assay: Antibacterial activity against Bacillus subtilis at 5 mg/ml after 24 to 48 hrs by agar diffusion technique; assay type: functional; conditions: read-out: IZ; in short: as §1
[13] = system: Syncephalastrum racemosum; assay: Antifungal activity against Syncephalastrum racemosum at 5 mg/ml after 24 to 48 hrs by agar diffusion technique; assay type: functional; conditions: read-out: IZ; in short: as §2
Aspergillus fumigatus [14] = assay: Antifungal activity against Aspergillus fumigatus at 5 mg/ml after 24 to 48 hrs by agar diffusion technique; assay type: functional; conditions: read-out: IZ; in short: as §2
Pseudomonas aeruginosa [15] = assay: Antibacterial activity against Pseudomonas aeruginosa at 5 mg/ml after 24 to 48 hrs by agar diffusion technique; assay type: functional; conditions: read-out: IZ; in short: as §1
Geotrichum candidum [16] = assay: Antifungal activity against Geotrichum candidum at 5 mg/ml after 24 to 48 hrs by agar diffusion technique; assay type: functional; conditions: read-out: IZ; in short: as §2
Candida albicans [17] = assay: Antifungal activity against Candida albicans assessed as aggregation of lysed mitochondria by transmission electron microscopy; assay type: functional, organism-based
In short: (§3)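 Treated A. fumigatus and C. albicans were fixed, dehydrated and stained. Ultrastructure was then examined by transmission electron microscopy at 80 kV and 25,000 magnification.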

Candida albicans [18] = assay: Antifungal activity against Candida albicans after 24 to 48 hrs by serial dilution technique; assay type: functional
In short: (§4)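 MIC by serial dilution: DMSO solutions started at a maximum of 500 and were diluted twofold in succession. Each dilution was inoculated with the test organism, and inhibition zones were measured by agar diffusion.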

Candida albicans [19] = assay: Antifungal activity against Candida albicans assessed as shrinking of cell membrane by transmission electron microscopy; assay type: functional, organism-based; in short: as §3
Aspergillus fumigatus [20] = assay: Antifungal activity against Aspergillus fumigatus after 24 to 48 hrs by serial dilution technique; assay type: functional; in short: as §4
Aspergillus fumigatus [21] = assay: Antifungal activity against Aspergillus fumigatus assessed as appearance of chlamydospore at 100 uL by microscopy; assay type: functional, organism-based
In short: (§5)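 Agar cultures exposed to 100 of compound were examined directly by phase-contrast or bright-field microscopy with video-camera image analysis, at ×400 for multicellular and ×1000 for unicellular fungi.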

Candida albicans [22] = assay: Antifungal activity against Candida albicans assessed as appearance of elongated and swollen cells at 100 uL by microscopy; assay type: functional, organism-based; in short: as §5
Candida albicans [23] = assay: Antifungal activity against Candida albicans assessed as increase in thickness of hyphal cell wall and cell membrane by transmission electron microscopy; assay type: functional, organism-based; in short: as §3
Aspergillus fumigatus [24] = assay: Antifungal activity against Aspergillus fumigatus assessed as shrinking of cell membrane by transmission electron microscopy; assay type: functional, organism-based; in short: as §3
Candida albicans [25] = assay: Antifungal activity against Candida albicans assessed as distortion of cellular sub-organs by transmission electron microscopy; assay type: functional, organism-based; in short: as §3
Aspergillus fumigatus [26] = assay: Antifungal activity against Aspergillus fumigatus assessed as increase in thickness of hyphal cell wall and cell membrane by transmission electron microscopy; assay type: functional, organism-based; in short: as §3
Aspergillus fumigatus [27] = assay: Antifungal activity against Aspergillus fumigatus assessed as aggregation of lysed mitochondria by transmission electron microscopy; assay type: functional, organism-based; in short: as §3
Aspergillus fumigatus [28] = assay: Antifungal activity against Aspergillus fumigatus assessed as distortion of cellular sub-organs by transmission electron microscopy; assay type: functional, organism-based; in short: as §3
Aspergillus fumigatus [29] = assay: Antifungal activity against Aspergillus fumigatus assessed as reduction in size of all morphological features by microscopy; assay type: functional, organism-based; in short: as §5
Staphylococcus aureus [30] = assay: Antibacterial activity against Staphylococcus aureus after 24 to 48 hrs by serial dilution technique; assay type: functional; in short: as §4
Candida albicans [31] = assay: Antifungal activity against Candida albicans assessed as occurrence of cellular aggregation by microscopy; assay type: functional, organism-based; in short: as §5

Structure (SMILES) | zone of inhibition at 5000 µg/mL (Staphylococcus aureus [1]) [mm] | Ratio (Candida albicans [2]) | zone of inhibition at 5000 µg/mL (Candida albicans [3]) [mm] | Ratio (Bacillus subtilis [4]) | Ratio (Pseudomonas aeruginosa [5]) | Ratio (Aspergillus fumigatus [6]) | zone of inhibition at 5000 µg/mL (Escherichia coli [7]) [mm] | Ratio (Escherichia coli [8]) | Ratio [9] | Ratio (Geotrichum candidum [10]) | Ratio (Staphylococcus aureus [11]) | zone of inhibition at 5000 µg/mL (Bacillus subtilis [12]) [mm] | zone of inhibition at 5000 µg/mL [13] [mm] | zone of inhibition at 5000 µg/mL (Aspergillus fumigatus [14]) [mm] | also measured
C/C=N/NC(=O)c1oc2ccccc2c1C | 16 | 0.8 | 8 | 0 | 0 | 0 | 20 | 0.71 | 0 | 0 | 0.53 |  |  |  | 
CC(=N\NC(=O)c1oc2ccccc2c1C)/C(=N/Nc1ccc([N+](=O)[O-])cc1)S(=O)(=O)c1ccccc1 | 8 | 1.5 | 15 | 0.42 | 0 | 0 | 6 | 0.21 | 0 | 0 | 0.27 | 10 |  |  | 
Cc1c(C(=O)N/N=C(/C=C/c2ccccc2)C(=N/Nc2ccccc2)\N2CCCCC2)oc2ccccc12 | 16 | 1.5 | 15 | 0.63 | 0 | 0.84 | 14 | 0.5 | 1 | 0 | 0.53 | 15 | 19 | 21 | 
Cc1c(C(=O)N/N=C/C=C/c2ccccc2)oc2ccccc12 |  | 0.5 | 5 | 0.33 | 0 | 0 |  | 0 | 0 | 0 | 0 | 8 |  |  | 
COc1ccc(N/N=C(Cl)/C(C)=N/NC(=O)c2oc3ccccc3c2C)cc1 |  | 1 | 10 | 0 | 0 | 0 |  | 0 | 0 | 0 | 0 |  |  |  | 
CC(=N\NC(=O)c1oc2ccccc2c1C)/C(Cl)=N/Nc1ccc([N+](=O)[O-])cc1 | 12 | 1.2 | 12 | 0.25 | 0.25 | 0.56 | 10 | 0.36 | 0 | 0.5 | 0.4 | 6 |  | 14 | zone of inhibition at 5000 µg/mL (Pseudomonas aeruginosa [15]): 5 mm; zone of inhibition at 5000 µg/mL (Geotrichum candidum [16]): 5 mm
CC(=N\NC(=O)c1oc2ccccc2c1C)/C(=N/Nc1ccccc1)N1CCCCC1 | 15 | 1.4 | 14 | 0 | 0 | 1.12 | 17 | 0.61 | 0.84 | 0 | 0.5 |  | 16 | 28 | 
CC(=N\NC(=O)c1oc2ccccc2c1C)/C(=N/Nc1ccc([N+](=O)[O-])cc1)NO |  | 0.9 | 9 | 0 | 0 | 0 |  | 0 | 1.05 | 0 | 0 |  | 20 |  | 
Cc1c(C(=O)N/N=C(/C=C/c2ccccc2)C(=N/Nc2ccc([N+](=O)[O-])cc2)\N2CCCCC2)oc2ccccc12 |  | 1.7 | 17 | 0 | 0 | 0 | 8 | 0.29 | 1.1 | 0 | 0 |  | 21 |  | 
CC(=N\NC(=O)c1oc2ccccc2c1C)/C(=N/Nc1ccc([N+](=O)[O-])cc1)N1CCCCC1 | 26 | 1.8 | 18 | 0.83 | 0.35 | 1.28 | 20 | 0.71 | 1.16 | 1.2 | 0.87 | 20 | 22 | 32 | Activity (Candida albicans [17]): Active; MIC (Candida albicans [18]): 75 µg/mL (≈ 162 µM); Activity (Candida albicans [19]): Active; MIC (Aspergillus fumigatus [20]): 25 µg/mL (≈ 54.1 µM); Activity (Aspergillus fumigatus [21]): Active; Activity (Candida albicans [22]): Active; Activity (Candida albicans [23]): Active; Activity (Aspergillus fumigatus [24]): Active; zone of inhibition at 5000 µg/mL (Pseudomonas aeruginosa [15]): 7 mm; Activity (Candida albicans [25]): Active; Activity (Aspergillus fumigatus [26]): Active; Activity (Aspergillus fumigatus [27]): Active; Activity (Aspergillus fumigatus [28]): Active; zone of inhibition at 5000 µg/mL (Geotrichum candidum [16]): 12 mm; Activity (Aspergillus fumigatus [29]): Active; MIC (Staphylococcus aureus [30]): 75 µg/mL (≈ 162 µM)
Cc1c(C(=O)N/N=C(/C=C/c2ccc(Cl)cc2)C(=N/Nc2ccc(Br)cc2)\N2CCCCC2)oc2ccccc12 | 10 | 1.4 | 14 | 0.67 | 0 | 0 | 10 | 0.36 | 1.05 | 0 | 0.33 | 16 | 20 |  | 
CC1(C)S[C@@H]2[C@H](NC(=O)[C@H](N)c3ccc(O)cc3)C(=O)N2[C@H]1C(=O)O [AMOXICILLIN] | 30 | 1 | 10 | 1 | 1 | 1 | 28 | 1 | 1 | 1 | 1 | 24 | 19 | 25 | zone of inhibition at 5000 µg/mL (Pseudomonas aeruginosa [15]): 20 mm; zone of inhibition at 5000 µg/mL (Geotrichum candidum [16]): 10 mm; MIC (Staphylococcus aureus [30]): 50 µg/mL (≈ 137 µM)
CC(=N\NC(=O)c1oc2ccccc2c1C)/C(Cl)=N/Nc1ccccc1 |  | 0.6 | 6 | 0 | 0 | 0 |  | 0 | 0 | 0 | 0 |  |  |  | 
CC(=N\NC(=O)c1oc2ccccc2c1C)/C(Cl)=N/Nc1ccc(Br)cc1 |  | 1 | 10 | 0.38 | 0 | 0 |  | 0 | 0.26 | 0 | 0 | 9 | 5 |  | 
COC1=CC(=O)C[C@@H](C)[C@]12Oc1c(Cl)c(OC)cc(OC)c1C2=O [GRISEOFULVIN] |  |  |  |  |  |  |  |  |  |  |  |  |  |  | Activity (Candida albicans [31]): Active; MIC (Candida albicans [18]): 75 µg/mL (≈ 213 µM); MIC (Aspergillus fumigatus [20]): 50 µg/mL (≈ 142 µM)
CC(=N\NC(=O)c1oc2ccccc2c1C)/C(Cl)=N/Nc1ccc(C)cc1 |  | 0.6 | 6 | 0.29 | 0 | 0 |  | 0 | 0 | 0 | 0 | 7 |  |  | 
